17 compounds from ChEMBL document CHEMBL4371041, “Synthesis and evaluation of thieno[3,2-d]pyrimidine derivatives as novel FMS inhibitors” (Bioorg Med Chem Lett, 2019) can be followed below.

Bounds are passed on as bounds.

As usually defined, the GI50 is the concentration giving 50% growth inhibition. Higher therefore signals lower sensitivity of the cells. As usually defined, the half-life is the time in which the quantity being followed falls by half. Low readings indicate fast loss, high ones slow loss. What is called AUC(0-t) is exposure summed from dosing to a finite time, without extrapolation to infinity. Low readings indicate low exposure, high ones high exposure. A word on the Tmax: it is the time from dosing to the highest level. What is called bioavailability is dose-corrected exposure relative to a reference, in per cent. A high value points to much systemic uptake. What is called Vd is a proportionality between amount in the body and measured concentration, not a real space. Low values mean confinement near the circulation, high ones extensive tissue distribution. In general, Cmax refers to the highest concentration seen after dosing. One may read the clearance as the rate of elimination divided by the concentration. As a reminder, the IC50 is the point on the concentration scale where inhibition reaches its midpoint.

One data set deals with NFS-60. Kind of data set: Growth inhibition of mouse NFS60 cells after 72 hrs by CellTiter96 AQueous one solution cell proliferation assay. Particulars: NFS-60, 72 h. The data set is classed as functional.
Data set [1] can be described thus: Stability in human hepatocytes assessed as parent compound remaining measured after 60 mins. Type of data set: ADME, cell-based, Hepatocyte. Particulars: read-out: Stability.
The nature of data set [2]: Half life in CD-1 mouse at 3 mg/kg, iv. Type of data set: ADME, organism-based. The conditions noted are these: in vivo.
Data set [3] in a line: AUC (0 to 7 hrs) in CD-1 mouse at 3 mg/kg, iv. Type of data set: ADME, organism-based. Also noted: dose 3 mg/kg, time < 7 hr, route intravenous. Particulars: in vivo.
A short description of data set [4]: Tmax in CD-1 mouse at 10 mg/kg, po. The data set is classed as ADME, organism-based. The conditions noted are these: in vivo.
Data set [5] can be described thus: Half life in CD-1 mouse at 10 mg/kg, po. Type of data set: ADME, organism-based. The conditions noted are these: in vivo.
Data set [6] is described as follows: Oral bioavailability in CD-1 mouse at 10 mg/kg. Type of data set: ADME, organism-based. The conditions noted are these: in vivo.
Data set [7] in a line: Volume of distribution in CD-1 mouse at 3 mg/kg, iv. Type of data set: ADME, organism-based. Particulars: in vivo.
A short description of data set [8]: Cmax in CD-1 mouse at 10 mg/kg, po. Type of data set: ADME, organism-based. Details: dose 10 mg/kg, route oral. The conditions noted are these: in vivo.
Data set [9] is described as follows: Cmax in CD-1 mouse at 3 mg/kg, iv. Also noted: dose 3 mg/kg, route intravenous. The conditions noted are these: in vivo. The data set is classed as ADME, organism-based.
A short description of data set [10]: AUC (0 to 7 hrs) in CD-1 mouse at 10 mg/kg, po. The conditions noted are these: in vivo. The data set is classed as ADME, organism-based. Details: time < 7 hr, dose 10 mg/kg, route oral.
Data set [11] in a line: Clearance in CD-1 mouse at 3 mg/kg, iv. Type of data set: ADME, organism-based. Particulars: in vivo.
The next data set deals with Cytochrome P450 2C19 (Homo sapiens, UniProt P33261). Kind of data set: Inhibition of CYP2C19 in human liver microsomes by LC-MS/MS analysis. The data set is classed as ADME. An outline of the steps:
(§1)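 Reversible CYP inhibition measured in human liver microsomes; metabolite formation quantified by LC/MS/MS.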
Background: Microsomes from liver hold many membrane-bound enzymes, among them those of drug oxidation.

The next data set concerns the target Cytochrome P450 2D6 (Homo sapiens, UniProt P10635). Kind of data set: Inhibition of CYP2D6 in human liver microsomes by LC-MS/MS analysis. The data set is classed as ADME. An outline of the steps:
as §1

A further data set concerns the target Cytochrome P450 2C9 (Homo sapiens, UniProt P11712). Kind of data set: Inhibition of CYP2C9 in human liver microsomes by LC-MS/MS analysis. Type of data set: ADME. An outline of the steps:
as §1

A further data set has as its target Cytochrome P450 3A4 (Homo sapiens, UniProt P08684). Kind of data set: Inhibition of CYP3A4 in human liver microsomes by LC-MS/MS analysis. Type of data set: ADME. The method, boiled down: as §1
The target in a further data set is Cytochrome P450 1A2 (Homo sapiens, UniProt P05177). Kind of data set: Inhibition of CYP1A2 in human liver microsomes by LC-MS/MS analysis. Type of data set: ADME. An outline of the steps: as §1
Cytochrome P450 1A2, sequence (P05177 whole entry): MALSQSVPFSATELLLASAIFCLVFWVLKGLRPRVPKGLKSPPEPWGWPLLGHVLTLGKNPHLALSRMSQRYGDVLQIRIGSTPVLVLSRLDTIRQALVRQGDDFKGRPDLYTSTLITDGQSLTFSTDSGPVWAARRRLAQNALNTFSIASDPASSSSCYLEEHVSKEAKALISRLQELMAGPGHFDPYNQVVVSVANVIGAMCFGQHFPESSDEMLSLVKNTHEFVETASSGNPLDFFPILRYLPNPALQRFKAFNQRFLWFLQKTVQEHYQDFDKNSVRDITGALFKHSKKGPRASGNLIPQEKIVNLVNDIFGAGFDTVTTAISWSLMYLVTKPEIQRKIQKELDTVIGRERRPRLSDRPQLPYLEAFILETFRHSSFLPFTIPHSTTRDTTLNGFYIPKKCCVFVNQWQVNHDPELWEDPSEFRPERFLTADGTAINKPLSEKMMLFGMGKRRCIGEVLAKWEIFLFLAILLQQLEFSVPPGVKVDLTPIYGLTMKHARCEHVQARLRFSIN

Cytochrome P450 2C9, sequence (P11712 whole entry): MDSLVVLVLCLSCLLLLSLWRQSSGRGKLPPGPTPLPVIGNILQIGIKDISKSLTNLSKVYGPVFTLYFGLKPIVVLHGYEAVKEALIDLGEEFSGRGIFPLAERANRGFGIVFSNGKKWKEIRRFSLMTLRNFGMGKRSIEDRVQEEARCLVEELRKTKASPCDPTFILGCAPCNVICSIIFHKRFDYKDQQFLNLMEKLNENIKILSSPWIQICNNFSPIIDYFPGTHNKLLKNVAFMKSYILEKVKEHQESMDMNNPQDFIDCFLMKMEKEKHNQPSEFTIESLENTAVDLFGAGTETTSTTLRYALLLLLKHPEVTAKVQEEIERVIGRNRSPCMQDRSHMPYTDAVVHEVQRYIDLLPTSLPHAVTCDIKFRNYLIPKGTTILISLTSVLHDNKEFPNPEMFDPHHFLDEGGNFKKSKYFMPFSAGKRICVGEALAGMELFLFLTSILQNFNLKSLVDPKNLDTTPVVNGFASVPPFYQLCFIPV
Cytochrome P450 2D6, sequence (P10635 whole entry): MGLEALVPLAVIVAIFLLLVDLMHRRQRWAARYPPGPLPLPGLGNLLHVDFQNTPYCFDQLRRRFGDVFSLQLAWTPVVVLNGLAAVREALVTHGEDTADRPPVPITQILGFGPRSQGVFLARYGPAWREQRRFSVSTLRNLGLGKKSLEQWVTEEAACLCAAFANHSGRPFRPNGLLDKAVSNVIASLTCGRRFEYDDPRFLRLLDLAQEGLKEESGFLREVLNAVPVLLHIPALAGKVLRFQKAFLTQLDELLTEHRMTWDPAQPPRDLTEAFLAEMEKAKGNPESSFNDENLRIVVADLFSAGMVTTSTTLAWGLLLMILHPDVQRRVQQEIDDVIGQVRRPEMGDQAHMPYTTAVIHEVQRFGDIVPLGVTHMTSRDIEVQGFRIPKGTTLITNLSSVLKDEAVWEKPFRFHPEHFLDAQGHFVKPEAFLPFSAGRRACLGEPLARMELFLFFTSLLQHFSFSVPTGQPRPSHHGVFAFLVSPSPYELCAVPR
Cytochrome P450 2C19, sequence (P33261 whole entry): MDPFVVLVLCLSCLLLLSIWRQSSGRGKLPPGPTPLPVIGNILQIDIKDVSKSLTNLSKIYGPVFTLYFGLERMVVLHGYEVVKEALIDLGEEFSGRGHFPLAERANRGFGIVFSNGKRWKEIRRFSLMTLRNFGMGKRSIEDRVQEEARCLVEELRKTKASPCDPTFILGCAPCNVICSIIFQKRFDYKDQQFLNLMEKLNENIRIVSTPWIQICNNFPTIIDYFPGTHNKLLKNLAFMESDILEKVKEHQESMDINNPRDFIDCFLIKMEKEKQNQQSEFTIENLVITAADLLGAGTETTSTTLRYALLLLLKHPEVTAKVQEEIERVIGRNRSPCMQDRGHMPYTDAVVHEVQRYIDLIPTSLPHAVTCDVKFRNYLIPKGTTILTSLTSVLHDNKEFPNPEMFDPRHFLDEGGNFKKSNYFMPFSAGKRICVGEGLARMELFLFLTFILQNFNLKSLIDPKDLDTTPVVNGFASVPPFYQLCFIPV
Cytochrome P450 3A4, sequence (P08684 whole entry): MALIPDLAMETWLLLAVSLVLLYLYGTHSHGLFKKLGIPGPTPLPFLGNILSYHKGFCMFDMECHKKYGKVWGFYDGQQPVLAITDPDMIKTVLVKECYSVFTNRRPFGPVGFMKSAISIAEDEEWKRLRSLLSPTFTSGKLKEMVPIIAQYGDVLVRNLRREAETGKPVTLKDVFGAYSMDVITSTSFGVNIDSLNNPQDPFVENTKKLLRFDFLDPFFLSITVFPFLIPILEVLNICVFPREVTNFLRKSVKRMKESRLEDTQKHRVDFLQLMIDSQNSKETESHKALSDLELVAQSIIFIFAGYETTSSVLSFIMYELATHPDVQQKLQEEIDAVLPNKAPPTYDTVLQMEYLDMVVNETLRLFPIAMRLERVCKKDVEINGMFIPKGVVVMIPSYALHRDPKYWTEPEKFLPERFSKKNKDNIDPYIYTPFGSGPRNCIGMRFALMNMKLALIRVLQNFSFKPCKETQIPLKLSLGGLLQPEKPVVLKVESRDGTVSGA

With `Nc1ncnc2c(C(=O)Nc3cccc4c3c(Br)nn4Cc3ccccc3)csc12`, the GI50 in the data set on NFS-60 amounted to 1000 nM.
Take `COc1ccc(COc2ccc(Cc3cnc(N)nc3N)cc2OC)cc1` [GW632580X]: the GI50 in the data set on NFS-60 was determined as 94 nM.
In turn, `Cc1cccc(Cn2nc(Cl)c3c(NC(=O)c4csc5c(N)ncnc45)cccc32)n1` registered a GI50 with NFS-60 of 8 nM. Besides, the remaining at 1 h in [1] is 66%.
For `C#CCn1nc(Br)c2c(NC(=O)c3csc4c(N)ncnc34)cccc21`, the GI50 with NFS-60 is above 10000 nM.
Still for that read-out and setting: the same measure for `Cc1cccc(Cn2nc(I)c3c(NC(=O)c4csc5c(N)ncnc45)cccc32)n1`: 30 nM; for `Nc1ncnc2c(C(=O)Nc3cccc4c3c(Br)nn4CC3CCCCC3)csc12`: 254 nM.
For `Cc1cccc(Cn2nc(Br)c3c(NC(=O)c4csc5c(N)ncnc45)cccc32)n1`, the half-life in data set [2] was 2.6 h; in [5] it was 3.9 h. The AUC(0-t) at 7 h in [3] stood at 5760 ng·h/mL; in data set [10] it was 6060 ng·h/mL. In data set [4], the Tmax was determined as 1 h. In addition, in data set [6], the bioavailability turned out to be 37%. The same compound had a Vd in data set [7] of 1.4 L/kg. Further, the figures for the maximum concentration (Cmax) in data set [8] and in data set [9] were 1620 ng/mL and 2400 ng/mL, respectively. The compound also returned a GI50 in the data set with NFS-60 of 27.5 to 28 nM. In data set [11], this compound showed a clearance of 6.67 mL/min/kg.
For the compound `CCc1nn(Cc2cccc(C)n2)c2cccc(NC(=O)c3csc4c(N)ncnc34)c12`, the GI50 with NFS-60 was above 10000 nM.
Turning to `CCn1nc(Cn2nc(Br)c3c(NC(=O)c4csc5c(N)ncnc45)cccc32)cc1C(C)C`, it took 62 nM to inhibit growth with NFS-60 by half (GI50).
In the case of `Nc1ncnc2c(C(=O)Nc3cccc4c3c(Br)nn4Cc3cccnc3)csc12`, the IC50 is 2020 nM at Cytochrome P450 2C19; above 20000 nM against Cytochrome P450 2D6; 1380 nM against Cytochrome P450 2C9; 310 nM on Cytochrome P450 3A4; below 250 nM on Cytochrome P450 1A2. The same compound registered a concentration for 50% growth inhibition (GI50) in the data set with NFS-60 of 77 nM.
Turning to `Nc1ncnc2c(C(=O)Nc3cccc4c3c(Br)nn4Cc3ccccn3)csc12`, the GI50 in the data set on NFS-60 worked out at 2500 nM.
Still for that read-out and setting: the same measure for `Nc1ncnc2c(C(=O)Nc3cccc4c3c(Br)nn4Cc3cccc(Br)n3)csc12`: 243 nM; for `COc1cccc(Cn2nc(Br)c3c(NC(=O)c4csc5c(N)ncnc45)cccc32)n1`: 34 nM.
Still for that read-out and setting: next, `C=Cc1nn(Cc2cccc(C)n2)c2cccc(NC(=O)c3csc4c(N)ncnc34)c12`: 4460 nM; `Nc1ncnc2c(C(=O)Nc3cccc4c3c(Br)nn4Cc3cccc(F)n3)csc12`: 233 nM; `COc1ccc(Cn2nc(Br)c3c(NC(=O)c4csc5c(N)ncnc45)cccc32)cc1`: 2390 nM.
As for `Nc1ncnc2c(C(=O)Nc3cccc4c3c(Br)nn4Cc3ccncc3)csc12`, the GI50 in the data set on NFS-60 was found to be 135 nM.
